Each structure is given as a SMILES string. Activity calls are given as the source filed them. The calls are words filed in the database; no cut-off is given here.

Format in all cases: cell-based
The target in test [1] is T1, Toll-like receptor 8 (Homo sapiens) (UniProt Q9NR97).
T1 sequence (whole entry): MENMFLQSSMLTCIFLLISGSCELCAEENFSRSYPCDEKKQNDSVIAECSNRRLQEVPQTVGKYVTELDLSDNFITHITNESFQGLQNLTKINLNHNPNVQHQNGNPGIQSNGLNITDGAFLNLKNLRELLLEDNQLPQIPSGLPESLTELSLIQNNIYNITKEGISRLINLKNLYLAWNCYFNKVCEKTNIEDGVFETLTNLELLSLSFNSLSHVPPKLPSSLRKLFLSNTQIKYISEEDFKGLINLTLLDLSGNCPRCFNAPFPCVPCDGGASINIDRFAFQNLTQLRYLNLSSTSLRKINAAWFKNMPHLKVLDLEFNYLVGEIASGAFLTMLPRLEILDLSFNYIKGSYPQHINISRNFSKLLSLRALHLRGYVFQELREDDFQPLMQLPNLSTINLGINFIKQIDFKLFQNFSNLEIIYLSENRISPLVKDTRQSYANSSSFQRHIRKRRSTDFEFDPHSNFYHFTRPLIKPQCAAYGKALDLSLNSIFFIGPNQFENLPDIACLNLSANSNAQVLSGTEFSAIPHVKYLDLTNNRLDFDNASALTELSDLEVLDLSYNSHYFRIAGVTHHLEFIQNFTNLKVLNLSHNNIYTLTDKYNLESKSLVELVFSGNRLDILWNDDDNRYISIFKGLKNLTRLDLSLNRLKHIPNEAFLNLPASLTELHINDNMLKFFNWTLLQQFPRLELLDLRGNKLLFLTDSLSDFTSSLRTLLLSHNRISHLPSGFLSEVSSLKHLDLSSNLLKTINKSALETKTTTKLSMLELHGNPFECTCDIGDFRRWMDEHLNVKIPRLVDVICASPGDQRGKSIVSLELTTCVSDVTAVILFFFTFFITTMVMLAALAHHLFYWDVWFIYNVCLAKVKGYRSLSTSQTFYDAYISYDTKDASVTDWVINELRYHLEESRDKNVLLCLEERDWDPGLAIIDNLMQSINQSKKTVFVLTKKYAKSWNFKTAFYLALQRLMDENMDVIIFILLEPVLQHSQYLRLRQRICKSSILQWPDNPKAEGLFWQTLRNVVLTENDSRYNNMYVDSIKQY
Briefly: Agonist activity at human TLR8 stably expressed in HEK293 cells cotransfected with secreted alkaline phosphatase assessed as induction of NFkappaB activation by measuring maximal response by quanti-blue SEAP reporter gene-based spectrophotometric method. The note with it: filed as agonist. The method in brief:
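TLR8/sAP HEK293 reporter cells, about 10^5 cells/ml, were exposed to graded ligand concentrations, and sAP was read at 620 nm with a chromogenic detection medium. Maximal response was compared across the dose-response curve, with area under the curve also reported. Quadruplicate samples were used.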
A general note: Reporter assays use an easily measured gene product as a stand-in for the process of interest.

Test [2] concerns the target T2, Toll-like receptor 7 (Homo sapiens) (UniProt Q9NYK1).
T2 sequence (whole entry): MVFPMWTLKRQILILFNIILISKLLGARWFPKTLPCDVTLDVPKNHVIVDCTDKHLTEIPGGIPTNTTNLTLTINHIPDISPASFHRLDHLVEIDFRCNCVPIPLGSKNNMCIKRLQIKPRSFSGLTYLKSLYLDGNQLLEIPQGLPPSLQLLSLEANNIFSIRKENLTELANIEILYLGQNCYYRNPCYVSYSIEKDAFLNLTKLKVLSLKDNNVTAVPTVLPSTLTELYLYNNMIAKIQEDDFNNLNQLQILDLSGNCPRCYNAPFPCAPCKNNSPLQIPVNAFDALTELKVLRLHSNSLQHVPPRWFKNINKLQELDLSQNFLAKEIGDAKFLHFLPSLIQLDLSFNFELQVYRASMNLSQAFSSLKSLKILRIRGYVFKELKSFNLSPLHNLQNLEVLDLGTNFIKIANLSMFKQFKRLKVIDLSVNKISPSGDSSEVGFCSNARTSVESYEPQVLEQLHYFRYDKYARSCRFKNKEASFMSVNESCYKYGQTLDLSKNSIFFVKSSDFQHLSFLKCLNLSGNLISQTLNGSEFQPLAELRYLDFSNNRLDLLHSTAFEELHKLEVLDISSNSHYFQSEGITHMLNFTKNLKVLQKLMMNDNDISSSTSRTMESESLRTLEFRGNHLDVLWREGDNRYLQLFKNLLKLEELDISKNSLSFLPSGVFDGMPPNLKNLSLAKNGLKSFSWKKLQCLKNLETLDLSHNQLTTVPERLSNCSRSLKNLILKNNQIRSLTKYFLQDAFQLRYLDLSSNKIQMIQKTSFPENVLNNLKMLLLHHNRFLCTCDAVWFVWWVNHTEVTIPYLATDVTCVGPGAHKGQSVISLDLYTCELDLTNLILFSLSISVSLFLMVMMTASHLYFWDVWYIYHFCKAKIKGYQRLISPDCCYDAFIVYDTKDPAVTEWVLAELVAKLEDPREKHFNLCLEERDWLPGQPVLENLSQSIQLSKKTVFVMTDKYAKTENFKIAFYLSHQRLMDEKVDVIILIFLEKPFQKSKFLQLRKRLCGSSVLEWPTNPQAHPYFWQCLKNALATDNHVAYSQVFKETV
As to the kind of experiment: Agonist activity at human TLR7 stably expressed in HEK293 cells cotransfected with secreted alkaline phosphatase assessed as induction of NFkappaB activation by quanti-blue SEAP reporter gene based spectrophotometric method. In a few lines: (§1)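 HEK293 cells stably co-transfected with the matching human TLR (2, 3, 4, 5, 7, 8 or 9) and NF-κB/AP-1-driven secreted alkaline phosphatase were kept in selection medium. About 10^5 cells/ml were incubated with graded concentrations of stimulus. sAP was read at 620 nm with a chromogen in detection medium. EC50 came from four-parameter logistic fits on quadruplicates.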

The target of another test is Toll-like receptor 2 (Homo sapiens, UniProt O60603). Briefly: Agonist activity at human TLR2 stably expressed in HEK293 cells cotransfected with secreted alkaline phosphatase assessed as induction of NFkappaB activation by quanti-blue SEAP reporter gene based spectrophotometric method. In a few lines: as §1
The target in a further test is Toll-like receptor 5 (Homo sapiens, UniProt O60602). As to the kind of experiment: Agonist activity at human TLR5 stably expressed in HEK293 cells cotransfected with secreted alkaline phosphatase assessed as induction of NFkappaB activation by quanti-blue SEAP reporter gene based spectrophotometric method. The method in brief:
as §1

For a further test, the target named is Toll-like receptor 4 (Homo sapiens, UniProt O00206). As to the kind of experiment: Agonist activity at human TLR4 stably expressed in HEK293 cells cotransfected with secreted alkaline phosphatase assessed as induction of NFkappaB activation by quanti-blue SEAP reporter gene based spectrophotometric method. The method in brief:
as §1

Sequence of Toll-like receptor 2 (O60603 whole entry): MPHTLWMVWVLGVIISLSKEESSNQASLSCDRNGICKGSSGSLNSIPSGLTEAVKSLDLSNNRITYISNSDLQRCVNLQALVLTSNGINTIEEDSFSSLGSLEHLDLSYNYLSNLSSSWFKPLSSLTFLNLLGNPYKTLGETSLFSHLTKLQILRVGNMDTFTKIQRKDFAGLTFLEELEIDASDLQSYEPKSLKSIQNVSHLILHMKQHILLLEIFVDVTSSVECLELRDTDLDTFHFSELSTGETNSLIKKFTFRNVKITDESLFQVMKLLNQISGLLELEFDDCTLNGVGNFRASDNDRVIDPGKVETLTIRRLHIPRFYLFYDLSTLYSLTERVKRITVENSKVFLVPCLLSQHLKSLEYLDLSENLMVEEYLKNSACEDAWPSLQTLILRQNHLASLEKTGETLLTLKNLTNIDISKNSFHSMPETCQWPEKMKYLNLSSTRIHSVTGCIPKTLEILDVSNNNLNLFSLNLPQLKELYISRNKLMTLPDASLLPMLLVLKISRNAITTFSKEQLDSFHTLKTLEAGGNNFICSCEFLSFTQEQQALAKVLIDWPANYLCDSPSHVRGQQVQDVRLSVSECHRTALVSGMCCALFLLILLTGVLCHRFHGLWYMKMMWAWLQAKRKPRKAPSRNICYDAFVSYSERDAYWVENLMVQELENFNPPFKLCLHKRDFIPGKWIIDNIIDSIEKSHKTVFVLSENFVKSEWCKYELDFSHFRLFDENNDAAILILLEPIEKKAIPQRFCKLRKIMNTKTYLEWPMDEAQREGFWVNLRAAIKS
Sequence of Toll-like receptor 4 (O00206 whole entry): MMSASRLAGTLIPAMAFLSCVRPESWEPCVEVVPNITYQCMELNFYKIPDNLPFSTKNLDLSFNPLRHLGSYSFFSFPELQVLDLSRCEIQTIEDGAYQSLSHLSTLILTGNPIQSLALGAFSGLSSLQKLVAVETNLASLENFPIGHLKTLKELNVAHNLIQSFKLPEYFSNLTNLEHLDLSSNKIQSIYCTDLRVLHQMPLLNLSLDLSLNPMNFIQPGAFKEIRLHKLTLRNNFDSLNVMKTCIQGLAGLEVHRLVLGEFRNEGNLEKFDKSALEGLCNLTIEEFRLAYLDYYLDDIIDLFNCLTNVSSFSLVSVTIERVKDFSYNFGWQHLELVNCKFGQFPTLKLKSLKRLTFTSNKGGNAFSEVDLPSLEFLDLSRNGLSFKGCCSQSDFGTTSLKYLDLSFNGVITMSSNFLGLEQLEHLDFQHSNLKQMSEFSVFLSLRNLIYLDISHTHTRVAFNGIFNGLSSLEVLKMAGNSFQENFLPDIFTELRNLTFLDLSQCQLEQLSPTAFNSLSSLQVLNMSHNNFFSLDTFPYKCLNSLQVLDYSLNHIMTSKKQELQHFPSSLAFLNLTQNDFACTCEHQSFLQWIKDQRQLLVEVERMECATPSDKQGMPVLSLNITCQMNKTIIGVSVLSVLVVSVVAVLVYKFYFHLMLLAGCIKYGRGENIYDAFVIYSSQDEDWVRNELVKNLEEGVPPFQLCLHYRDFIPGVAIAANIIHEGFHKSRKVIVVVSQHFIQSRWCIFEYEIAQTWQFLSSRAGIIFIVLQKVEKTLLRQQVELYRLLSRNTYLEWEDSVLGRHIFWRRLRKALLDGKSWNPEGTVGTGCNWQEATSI
Sequence of Toll-like receptor 5 (O60602 whole entry): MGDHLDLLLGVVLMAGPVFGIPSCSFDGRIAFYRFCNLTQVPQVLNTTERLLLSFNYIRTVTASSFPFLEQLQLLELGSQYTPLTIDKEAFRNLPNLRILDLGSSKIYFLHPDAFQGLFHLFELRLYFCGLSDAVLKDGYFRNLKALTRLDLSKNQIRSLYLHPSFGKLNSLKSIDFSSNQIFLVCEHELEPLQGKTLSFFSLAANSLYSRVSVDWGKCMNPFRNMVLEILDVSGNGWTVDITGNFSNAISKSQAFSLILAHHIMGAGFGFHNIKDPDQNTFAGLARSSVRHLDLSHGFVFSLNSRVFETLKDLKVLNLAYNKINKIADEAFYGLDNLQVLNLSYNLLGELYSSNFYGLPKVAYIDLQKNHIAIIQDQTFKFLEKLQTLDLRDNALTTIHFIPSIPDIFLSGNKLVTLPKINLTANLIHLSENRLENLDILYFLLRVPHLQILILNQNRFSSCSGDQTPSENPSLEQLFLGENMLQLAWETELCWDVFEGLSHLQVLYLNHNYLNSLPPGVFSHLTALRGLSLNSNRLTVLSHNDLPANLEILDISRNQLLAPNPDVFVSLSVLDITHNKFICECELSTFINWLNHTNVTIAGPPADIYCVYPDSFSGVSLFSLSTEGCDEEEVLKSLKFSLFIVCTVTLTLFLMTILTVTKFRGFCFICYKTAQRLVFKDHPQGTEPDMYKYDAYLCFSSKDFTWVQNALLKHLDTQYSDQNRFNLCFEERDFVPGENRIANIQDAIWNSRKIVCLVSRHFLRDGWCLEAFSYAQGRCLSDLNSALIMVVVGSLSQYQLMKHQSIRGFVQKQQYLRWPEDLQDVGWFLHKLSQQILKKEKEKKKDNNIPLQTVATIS

For the compound `CCCCCn1cc(-c2ccc(OC)cc2C)nc1N`, the RUmax in test [1] came to 0.9. The result (in test [2]; at Toll-like receptor 2; on Toll-like receptor 5; at Toll-like receptor 4) was inactive.
As for `CCCCCn1ccnc1N`, the RUmax in test [1] is 1.2. In addition, the outcome (in test [2]; on Toll-like receptor 2; at Toll-like receptor 5; on Toll-like receptor 4) was inactive.
In the case of `CCCCCn1cc(-c2ccccc2C)nc1N`, the RUmax in test [1] was 1.4. Moreover, the result (in test [2]; at Toll-like receptor 2; at Toll-like receptor 5; on Toll-like receptor 4) was inactive.
On to `CCCCCn1cc(-c2ccc(C(F)(F)F)cc2)nc1N`, for which the RUmax in test [1] worked out at 0.8. In addition, the result (in test [2]; on Toll-like receptor 2; on Toll-like receptor 5; on Toll-like receptor 4) was inactive.
As to `CCCCCn1cc(-c2cccc(C)c2)nc1N`, in test [1], the RUmax is 1. For the same compound, the outcome (in test [2]; on Toll-like receptor 2; at Toll-like receptor 5; on Toll-like receptor 4) was inactive.
For `CCCCCn1cc(Cc2ccccc2)nc1N`, the RUmax in test [1] was 1. Also, the result (in test [2]; on Toll-like receptor 2; on Toll-like receptor 5; at Toll-like receptor 4) was inactive.
As for `CCCCCn1cc(-c2cccc(C)c2C)nc1N`, the RUmax in test [1] worked out at 1.3. The outcome (in test [2]; at Toll-like receptor 2; on Toll-like receptor 5; on Toll-like receptor 4) was inactive.
As for `CCCCCn1cc(-c2cccc(OC)c2OC)nc1N`, the RUmax in test [1] is 0.6. Also, the outcome (in test [2]; at Toll-like receptor 2; on Toll-like receptor 5; on Toll-like receptor 4) was inactive.
As for `CCCCCn1cc(-c2ccccc2OC)nc1N`, the RUmax in test [1] was found to be 1.6. Further, the outcome (in test [2]; at Toll-like receptor 2; at Toll-like receptor 5; on Toll-like receptor 4) was inactive.
As to `CCCCCn1cc(-c2c(C)cccc2C)nc1N`, the RUmax in test [1] came to 1.2. The outcome (in test [2]; at Toll-like receptor 2; on Toll-like receptor 5; at Toll-like receptor 4) was inactive.
As for `CCCCCn1cc(-c2ccc3ccccc3c2)nc1N`, the RUmax in test [1] came out at 0.42. Also, the outcome (in test [2]; on Toll-like receptor 2; on Toll-like receptor 5; on Toll-like receptor 4) was inactive.
With `CCCCCn1cc(-c2ccc(F)cc2C)nc1N`, the RUmax in test [1] is 1.7. For the same compound, the result (in test [2]; on Toll-like receptor 2; at Toll-like receptor 5; on Toll-like receptor 4) was inactive.
On to `CCCCCn1cc(-c2ccccc2CO)nc1N`, for which the RUmax in test [1] turned out to be 1.6. The outcome (in test [2]; at Toll-like receptor 2; on Toll-like receptor 5; at Toll-like receptor 4) was inactive.
In the case of `CCCCCn1cc(-c2ccccc2C(=O)OC)nc1N`, the RUmax in test [1] is 1.2. Besides, the outcome (in test [2]; on Toll-like receptor 2; at Toll-like receptor 5; on Toll-like receptor 4) was inactive.
For `CCCCCn1cc(-c2ccc(C(=O)OC)cc2)nc1N`, the RUmax in test [1] amounted to 0.7. Also, the result (in test [2]; at Toll-like receptor 2; on Toll-like receptor 5; at Toll-like receptor 4) was inactive.
Take `CCCCCn1cc(-c2ccc(C)cc2C)nc1N`: the RUmax in test [1] is 1.2. The result (in test [2]; at Toll-like receptor 2; on Toll-like receptor 5; on Toll-like receptor 4) was inactive.
Consider `CCCCCn1cc(-c2ccc(-c3ccccc3)cc2)nc1N`, for which the RUmax in test [1] was 0.47. Further, the outcome (in test [2]; at Toll-like receptor 2; at Toll-like receptor 5; on Toll-like receptor 4) was inactive.
Turning to `CCCCCn1cc(-c2cccc3ccccc23)nc1N`, the RUmax in test [1] amounted to 0.9. The outcome (in test [2]; on Toll-like receptor 2; at Toll-like receptor 5; at Toll-like receptor 4) was inactive.
Take `CCCCCn1cc(-c2cccc(OC)c2)nc1N`: the RUmax in test [1] was determined as 1.2. Besides, the result (in test [2]; at Toll-like receptor 2; at Toll-like receptor 5; at Toll-like receptor 4) was inactive.
As to `CCCCCn1cc(-c2ccccc2Cl)nc1N`, the RUmax in test [1] stood at 1. Besides, the outcome (in test [2]; on Toll-like receptor 2; at Toll-like receptor 5; at Toll-like receptor 4) was inactive.
Consider `CCCCCn1c(-c2ccccc2)cnc1N.Cl`, for which the result (in test [2]; at Toll-like receptor 2; on Toll-like receptor 5; on Toll-like receptor 4) was inactive.
Consider `CCCCCn1cc(-c2ccccc2OCc2ccccc2)nc1N.Cl`, for which the result (in test [2]; at Toll-like receptor 2; on Toll-like receptor 5; at Toll-like receptor 4) was inactive.

The values are drawn from ChEMBL document CHEMBL4765226, “Identification of a Human Toll-Like Receptor (TLR) 8-Specific Agonist and a Functional Pan-TLR Inhibitor in 2-Aminoimidazoles” (J Med Chem, 2016).
